Ki and IC50 data for two molecules are collected here from ChEMBL document CHEMBL1137664, “Conflicting requirements of Plasmodium falciparum dihydrofolate reductase mutations conferring resistance to pyrimethamine-WR99210 combination” (Antimicrob Agents Chemother, 2007).

In general, Ki refers to a measure of affinity in units of concentration, obtained from inhibition or displacement. By IC50 is commonly meant the concentration at which inhibition is half-maximal. A high value points to a need for much substance.

Experiment [1] in a line: Inhibition of pyrimethamine-resistant form-3 Plasmodium falciparum N51I, C59R, S108N, I164L, I150V, N182I, N201D mutant expressed in Escherichia coli BL21(DE3) by Michaelis-Menten based competitive inhibition assay.
Experiment [2] deals with T1, Bifunctional dihydrofolate reductase-thymidylate synthase (Plasmodium falciparum (isolate 3D7), UniProt Q8I1R6, C59R/I164L/K96N/N51I/S108N). The experiment in a line: Inhibition of pyrimethamine-resistant form-2 Plasmodium falciparum N51I, C59R, S108N, I164L, K96N mutant expressed in Escherichia coli BL21(DE3) by Michaelis-Menten based competitive inhibition assay.
The nature of experiment [3]: Inhibition of pyrimethamine-resistant form-1 Plasmodium falciparum N51I, C59R, S108N, I164L, D187A mutant expressed in Escherichia coli BL21(DE3) by Michaelis-Menten based competitive inhibition assay.
Experiment [4] can be described thus: Inhibition of WR99210-resistant form-3 Plasmodium falciparum N51I, C59R, N108T, I164L mutant expressed in Escherichia coli BL21(DE3) by Michaelis-Menten based competitive inhibition assay.
The nature of experiment [5]: Inhibition of WR99210-resistant form-1 Plasmodium falciparum I51N, C59R, N108S, I164L mutant expressed in Escherichia coli BL21(DE3) by Michaelis-Menten based competitive inhibition assay.
The nature of experiment [6]: Inhibition of Plasmodium falciparum DHFR QM template N51I, C59R, S108N, I164L mutant expressed in Escherichia coli BL21(DE3) by Michaelis-Menten based competitive inhibition assay.
The nature of experiment [7]: Inhibition of Plasmodium falciparum DHFR-TS QM template N51I, C59R, S108N, I164L mutant expressed in Escherichia coli BL21(DE3) by Michaelis-Menten based competitive inhibition assay.
Experiment [8] can be described thus: Inhibition of Plasmodium falciparum DHFR-TS QM template N51I, C59R, S108N, I164L mutant expressed in Escherichia coli BL21(DE3). In a few lines:
(§1)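 The recombinant enzyme was expressed in E. coli BL21(DE3) and purified by methotrexate-Sepharose affinity chromatography. Each reaction was started by adding 0.008 to 0.01 U of enzyme in the presence of varying inhibitor amounts. DHFR activity was read on a microplate spectrophotometer, and IC50 was taken from the inhibition data.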

The nature of experiment [9]: Inhibition of WR99210-resistant form-A Plasmodium falciparum DHFR-TS I51N, C59R, N108S, L164I, D54N mutant expressed in Escherichia coli BL21(DE3). In a few lines: as §1
Experiment [10] is described as follows: Inhibition of Plasmodium falciparum DHFR QM template N51I, C59R, S108N, I164L mutant expressed in Escherichia coli BL21(DE3). In a few lines:
as §1

Experiment [11] is described as follows: Inhibition of WR99210-resistant form-1 Plasmodium falciparum I51N, C59R, N108S, I164L mutant expressed in Escherichia coli BL21(DE3). In a few lines: as §1
Experiment [12] in a line: Inhibition of WR99210-resistant form-2 Plasmodium falciparum N51I, C59R, N108S, I164L mutant expressed in Escherichia coli BL21(DE3). In a few lines:
as §1

The nature of experiment [13]: Inhibition of WR99210-resistant form-3 Plasmodium falciparum N51I, C59R, N108T, I164L mutant expressed in Escherichia coli BL21(DE3). In a few lines:
as §1

A short description of experiment [14]: Inhibition of pyrimethamine-resistant form-1 Plasmodium falciparum N51I, C59R, S108N, I164L, D187A mutant expressed in Escherichia coli BL21(DE3). In a few lines:
as §1

The target of experiment [15] is T1, Bifunctional dihydrofolate reductase-thymidylate synthase. The experiment in a line: Inhibition of pyrimethamine-resistant form-2 Plasmodium falciparum N51I, C59R, S108N, I164L, K96N mutant expressed in Escherichia coli BL21(DE3).
A short description of experiment [16]: Inhibition of pyrimethamine-resistant form-3 Plasmodium falciparum N51I, C59R, S108N, I164L, I150V, N182I, N201D mutant expressed in Escherichia coli BL21(DE3). In a few lines:
as §1

Experiment [17] is described as follows: Inhibition of WR99210-resistant form-2 Plasmodium falciparum N51I, C59R, N108S, I164L mutant expressed in Escherichia coli BL21(DE3) by Michaelis-Menten based competitive inhibition assay.

T1 sequence (Q8I1R6 whole entry N51I/C59R/K96N/S108N/I164L): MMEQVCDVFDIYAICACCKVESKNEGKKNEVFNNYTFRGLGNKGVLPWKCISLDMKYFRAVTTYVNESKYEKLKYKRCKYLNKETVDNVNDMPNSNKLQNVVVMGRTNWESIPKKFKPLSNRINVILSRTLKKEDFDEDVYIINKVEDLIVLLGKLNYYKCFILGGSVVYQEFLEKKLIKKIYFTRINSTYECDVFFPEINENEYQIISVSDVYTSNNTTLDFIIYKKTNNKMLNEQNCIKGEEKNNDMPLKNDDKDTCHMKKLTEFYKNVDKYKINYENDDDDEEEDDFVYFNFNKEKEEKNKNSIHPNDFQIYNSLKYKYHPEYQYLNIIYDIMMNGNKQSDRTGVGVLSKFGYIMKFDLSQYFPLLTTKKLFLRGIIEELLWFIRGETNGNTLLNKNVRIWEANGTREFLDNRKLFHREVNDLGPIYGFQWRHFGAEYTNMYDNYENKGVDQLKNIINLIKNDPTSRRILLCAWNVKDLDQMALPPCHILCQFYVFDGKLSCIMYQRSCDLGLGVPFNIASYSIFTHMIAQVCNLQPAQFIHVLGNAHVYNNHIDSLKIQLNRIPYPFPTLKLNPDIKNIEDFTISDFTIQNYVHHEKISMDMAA

In the case of `CC1(C)N=C(N)N=C(N)N1OCCCOc1cc(Cl)c(Cl)cc1Cl`, the Ki in experiment [1] is 147 nM; in experiment [2], 292 nM; in experiment [3], 514 nM; in [4], 72.4 nM; in experiment [5], 8.09 nM; in experiment [6] it was 859 nM. In addition, the Ki was 209 nM in experiment [7] and 17.6 nM in experiment [17]. For the same molecule, the IC50 in experiment [8] was 160 nM; in experiment [9] it was 40000 nM; in experiment [10] it was 50 nM; in experiment [11], 200 nM; in [12], 60 nM; in experiment [13], 680 nM. Besides, the values for the IC50 in [14], in experiment [15] and in experiment [16] were 50 nM, 90 nM and 920 nM, respectively.
Turning to `CCc1nc(N)nc(N)c1-c1ccc(Cl)cc1` [PYRIMETHAMINE], the Ki stood at 1.07 nM in experiment [1]; 1.24 nM in experiment [3]; 15.5 nM in experiment [4]; 3.57 nM in [5]; 1.9 nM in experiment [6]; 2.1 nM in experiment [7]. The same molecule yielded a Ki in experiment [17] of 7.26 nM. Moreover, the IC50 in [8] was 170 nM; in experiment [9] it was 7200 nM; in [10], 420 nM; in [11], 90 nM; in [12], 10 nM; in experiment [13] it was 1820 nM. The IC50 in [14] worked out at 870 nM; in [16], 3470 nM.
